Experimental data pooled from the literature.
Lines come from different studies, so protocols differ.
PDGFRA: Platelet-derived growth factor receptor alpha (PDGFRA, Homo sapiens, UniProt P16234)
PDGFRA V561D: Platelet-derived growth factor receptor alpha (PDGFRA, Homo sapiens, UniProt P16234, V561D)
PDGFRA T674I: Platelet-derived growth factor receptor alpha (PDGFRA, Homo sapiens, UniProt P16234, T674I)
PDGFRA D842V: Platelet-derived growth factor receptor alpha (PDGFRA, Homo sapiens, UniProt P16234, D842V)

Oc1ccc(-c2nc(-c3ccncc3)c(-c3ccc(F)cc3)[nH]2)cc1  remaining signal (PDGFRA; cell-free assay; 0.5 µM): 98.8%
CN(C)c1ncnc(-c2ccc3nc(Nc4cc(CN5CCN(C(=O)CC(F)(F)F)CC5)ccn4)[nH]c3c2)c1Cl  remaining binding (PDGFRA; cell-free assay, competition with immobilised ligand; 1 µM): 61%
CNC(=O)c1cc2c(Oc3ccc(NC(=O)C4(C(=O)Nc5ccc(F)cc5)CC4)cc3)ccnc2cc1OC  inhibition (PDGFRA V561D; enzyme activity, inhibitor, radiometric; 1 µM): 101%
COc1cc(-c2cc(-c3ccc(N4CCNCC4)cc3)cnc2N)cc(OC)c1OC  inhibition (PDGFRA V561D; enzyme activity, inhibitor; 0.1 µM): 45%
O=C(Nc1cnn(-c2csc(C(=O)NC3COC3)c2)c1)Nc1c(F)cccc1Cl  remaining activity (PDGFRA; enzyme activity, inhibitor; 5 µM): 107%
O=C(N1CCS(=O)(=O)CC1)N1C[C@H](c2ccc(OC(F)(F)F)cc2)C[C@H](c2nc(C3CC3)no2)C1  remaining binding (PDGFRA; cell-free assay, competition with immobilised ligand; 1 µM): 100%
Cc1cc(NC(=O)c2cccc3cc(-c4cccc5[nH]nc(N)c45)ccc23)ccc1F  activity vs control (PDGFRA; enzyme activity, inhibitor; 0.1 µM): 92%
O=C(Nc1cnn(-c2csc(C(=O)NC3COC3)c2)c1)Nc1ccccc1Cl  remaining activity (PDGFRA; enzyme activity, inhibitor; 5 µM): 95.2%
FC(F)(F)Oc1cccc(-c2cnc3ccc(-c4ccncc4)nn23)c1  activity vs control (PDGFRA; enzyme activity, inhibitor, radiometric; 5 µM): 49%
C[C@@H]1CN(c2cc(-c3nn(C)c4ccc(OC5(C)CC5)cc34)ncn2)C[C@H](C)O1  remaining binding (PDGFRA; cell-free assay, competition with immobilised ligand; 1 µM): 83%
Cc1ccc(C(=O)NCc2ccsc2)cc1C#Cc1cn(C(C)C)c2ncnc(N)c12  activity vs control (PDGFRA; enzyme activity, inhibitor; 1 µM): 4%
CN([C@@H]1CCc2c(CC(=O)O)c3cc(S(C)(=O)=O)ccc3n2C1)S(=O)(=O)c1ccc(F)cc1  remaining binding (PDGFRA; cell-free assay, competition with immobilised ligand; 1 µM): 100%
Cc1ccc(Nc2nccc(N(C)c3ccc4c(C)n(C)nc4c3)n2)cc1S(N)(=O)=O  remaining signal (PDGFRA; cell-free assay, inhibitor; 0.5 µM): 13.9%
CC/C(=N\NC(=O)NCc1cccc(O)c1)c1ccc(O)c(C)c1O  inhibition (PDGFRA V561D; enzyme activity, inhibitor; 0.1 µM): 0.9%
COc1cc2ncnc(Nc3ccc(Oc4ccccc4)cc3C)c2cc1OC  inhibition (PDGFRA T674I; enzyme activity, inhibitor; 1 µM): 0%
Cc1cnc(NC2CCOCC2)nc1-n1cnc(C(=O)NC(CN)c2cc(F)cc(Cl)c2)c1 (stereo not shown)  remaining activity (PDGFRA D842V; enzyme activity, inhibitor, radiometric; 1 µM): 104%
CC(C)(C)c1nc2c(s1)c1nc(N)ncc1c1ccc(NS(=O)(=O)c3c(F)cccc3F)c(F)c12  remaining activity (PDGFRA; enzyme activity, inhibitor, radiometric; 1 µM): 97%
Cc1ccc(NC(=O)c2ccc(C)c(C(F)(F)F)c2)cc1C#Cc1nn(C2CCC(O)CC2)c2ncnc(N)c12 (stereo not shown)  remaining activity (PDGFRA V561D; enzyme activity, inhibitor; 10 µM): 0%
C[C@H](c1ccc(F)cc1)N(Cc1cccc(C(=O)O)c1)C(=O)c1cnc2ccccc2c1  remaining binding (PDGFRA; cell-free assay, competition with immobilised ligand; 1 µM): 100%
CCCOc1ccc(OC)c(F)c1C(=O)c1ccc(C(=O)N[C@@H]2CNC[C@H]2NC(=O)c2ccc3[nH]ncc3c2)cc1  remaining activity (PDGFRA D842V; enzyme activity, inhibitor; 10 µM): 12%
O=C1Nc2ccc(Cl)cc2C1=Cc1cc(Cl)c(O)c(Cl)c1  remaining signal (PDGFRA; cell-free assay; 0.5 µM): 70.3%
Cc1nccc(COC(=O)N2C[C@@H]3[C@@H](CNC(=O)c4ccc5[nH]nnc5c4)[C@@H]3C2)n1  remaining binding (PDGFRA; cell-free assay, competition with immobilised ligand; 1 µM): 80%
COc1cc2ncnc(Nc3ccc(Oc4ccccc4)c(C)c3C)c2cc1OC  inhibition (PDGFRA T674I; enzyme activity, inhibitor; 1 µM): 9%
Nc1ncnc2occ(-c3ccc(NC(=O)Nc4cc(C(F)(F)F)ccc4F)cc3)c12  remaining activity (PDGFRA; enzyme activity, inhibitor; 20 µM): 0.05%
CCC(=N\O)/C(C)=C/c1ccc(F)cc1  remaining binding (PDGFRA; cell-free assay, competition with immobilised ligand; 1 µM): 78%
CNC(=O)c1cc(Oc2ccc(NC(=O)Nc3ccc(Cl)c(C(F)(F)F)c3)cc2)ccn1  inhibition (PDGFRA D842V; enzyme activity, inhibitor; 10 µM): 99%
CS(=O)(=O)CCNCc1ccc(-c2ccc3ncnc(Nc4ccc(OCc5cccc(F)c5)c(Cl)c4)c3c2)o1  remaining signal (PDGFRA; cell-free assay; 0.5 µM): 108%
O=C(Nc1ccc(Oc2ccc(F)cc2)cc1)N1CCc2ncccc2[C@H]1c1ccc(F)cc1  remaining binding (PDGFRA; cell-free assay, competition with immobilised ligand; 1 µM): 95%
